As usually defined, the IC50 is the midpoint of a concentration-inhibition curve.

Tested on in one experiment: not listed separately
Nature of the experiment: Ability to increase Human calcitonin secretion. It counts as functional.
Conditions: not given
The method in brief:
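Calcitonin secretion assay with radioimmunoassay read-out, measuring the rise in cellular levels and secretion of human CT. Compound tested at 30 µM. Value is the ratio of secretion with compound to secretion in untreated control; average precision error reported as 10-33%.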
On to `CCCCn1c(=O)c2cn(S(=O)(=O)CCCCl)nc2n(CCCC)c1=O`, for which the CTS increase came to 2.7.

For `CCCCn1c(=O)c2nn(S(=O)(=O)c3cc(Cl)c(Cl)s3)cc2n(CCCC)c1=O`, the CTS increase came to 3.4.

In the case of `CCCCn1c(=O)c2cn(S(=O)(=O)c3cccc4cccnc34)nc2n(CCCC)c1=O`, the CTS increase stood at 4.8.

For `CCCCn1c(=O)c2cn(S(=O)(=O)Cc3ccccc3)nc2n(CCCC)c1=O`, the CTS increase is 3.4.

As for `CCCCn1c(=O)c2nn(S(C)(=O)=O)cc2n(CCCC)c1=O`, the CTS increase stood at 0.9.

Regarding `CCCCn1c(=O)c2nn(S(=O)(=O)CCCCl)cc2n(CCCC)c1=O`, the CTS increase is 4.4.

As for `CCCCn1c(=O)c2cn(S(C)(=O)=O)nc2n(CCCC)c1=O`, the CTS increase came out at 3.9.

For `CCCCn1c(=O)c2cn(S(=O)(=O)c3ccc(C(C)(C)C)cc3)nc2n(CCCC)c1=O`, the CTS increase was 2.9.

For `CCCCn1c(=O)c2cn(S(=O)(=O)c3cc(Cl)c(Cl)s3)nc2n(CCCC)c1=O`, the CTS increase turned out to be 3.

`CCCCn1c(=O)c2cn(S(=O)(=O)c3ccccc3C#N)nc2n(CCCC)c1=O`: the CTS increase was determined as 3.4.

As for `CCCCn1c(=O)c2nn(S(=O)(=O)c3cccc(C(F)(F)F)c3)cc2n(CCCC)c1=O`, the CTS increase amounted to 3.8.

On to `CCCCn1c(=O)c2nn(S(=O)(=O)c3ccc(C(C)(C)C)cc3)cc2n(CCCC)c1=O`, for which the CTS increase turned out to be 4.5.

For `CCCCn1c(=O)c2c(ncn2CC(C)=O)n(CCCC)c1=O`, the CTS increase was 3.5.

As to `CCCCn1c(=O)c2nn(S(=O)(=O)Cc3ccccc3)cc2n(CCCC)c1=O`, the CTS increase was 2.6.

Turning to `CCCCn1c(=O)c2nn(S(=O)(=O)c3cccc4cccnc34)cc2n(CCCC)c1=O`, the CTS increase was found to be 3.8.

In the case of `CCCCn1c(=O)c2nn(S(=O)(=O)c3ccc4ccccc4c3)cc2n(CCCC)c1=O`, the CTS increase turned out to be 4.9.

Tested on in another experiment: not listed separately
Put plainly: Increased transcription of human calcitonin luciferase reporter gene at 30 uM. It counts as functional.
Conditions: not given
The essentials: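 Luciferase reporter gene under control of the human calcitonin gene/promoter, used to measure transcription activation. Compound tested at 30 µM. Read-out is the transcription activation ratio: luciferase activity with compound divided by luciferase activity in untreated control.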
As to `CCCCn1c(=O)c2cn(S(=O)(=O)CCCCl)nc2n(CCCC)c1=O`, the CT-luci TAR turned out to be 1.9 T/C.

Regarding `CCCCn1c(=O)c2nn(S(=O)(=O)c3cc(Cl)c(Cl)s3)cc2n(CCCC)c1=O`, the CT-luci TAR amounted to 1.7 T/C.

Regarding `CCCCn1c(=O)c2cn(S(=O)(=O)c3cccc4cccnc34)nc2n(CCCC)c1=O`, the CT-luci TAR is 2.9 T/C.

For `CCCCn1c(=O)c2cn(S(=O)(=O)Cc3ccccc3)nc2n(CCCC)c1=O`, the CT-luci TAR was determined as 2 T/C.

With `CCCCn1c(=O)c2nn(S(C)(=O)=O)cc2n(CCCC)c1=O`, the CT-luci TAR was determined as 2.1 T/C.

For `CCCCn1c(=O)c2nn(S(=O)(=O)CCCCl)cc2n(CCCC)c1=O`, the CT-luci TAR was found to be 1.3 T/C.

`CCCCn1c(=O)c2cn(S(C)(=O)=O)nc2n(CCCC)c1=O`: the CT-luci TAR worked out at 1.8 T/C.

As for `CCCCn1c(=O)c2cn(S(=O)(=O)c3ccc(C(C)(C)C)cc3)nc2n(CCCC)c1=O`, the CT-luci TAR was found to be 2.6 T/C.

`CCCCn1c(=O)c2cn(S(=O)(=O)c3cc(Cl)c(Cl)s3)nc2n(CCCC)c1=O`: the CT-luci TAR came out at 3.2 T/C.

Take `CCCCn1c(=O)c2cn(S(=O)(=O)c3ccccc3C#N)nc2n(CCCC)c1=O`: the CT-luci TAR turned out to be 3.6 T/C.

With `CCCCn1c(=O)c2nn(S(=O)(=O)c3cccc(C(F)(F)F)c3)cc2n(CCCC)c1=O`, the CT-luci TAR worked out at 1.8 T/C.

Turning to `CCCCn1c(=O)c2nn(S(=O)(=O)c3ccc(C(C)(C)C)cc3)cc2n(CCCC)c1=O`, the CT-luci TAR came to 2.3 T/C.

Take `CCCCn1c(=O)c2c(ncn2CC(C)=O)n(CCCC)c1=O`: the CT-luci TAR is 2.1 T/C.

Regarding `CCCCn1c(=O)c2nn(S(=O)(=O)Cc3ccccc3)cc2n(CCCC)c1=O`, the CT-luci TAR was found to be 1.5 T/C.

For the compound `CCCCn1c(=O)c2nn(S(=O)(=O)c3cccc4cccnc34)cc2n(CCCC)c1=O`, the CT-luci TAR was 2.2 T/C.

Consider `CCCCn1c(=O)c2nn(S(=O)(=O)c3ccc4ccccc4c3)cc2n(CCCC)c1=O`, for which the CT-luci TAR is 1.8 T/C.

A further experiment concerns the target T1, Phosphodiesterase 4 (Homo sapiens, UniProt P27815+Q08499+Q07343+Q08493). Nature of the experiment: Percent Rolipram activity of a standard U937 cell phosphodiesterase 4 (PDE4) enzyme assay at 30 uM of compound. It is filed as cell-based. As to conditions: U-937. The essentials:
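U937 cell PDE4 enzyme assay with compound at 30 µM. Activity is scaled and reported as percent of rolipram activity.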
In the case of `CCCCn1c(=O)c2cn(S(=O)(=O)CCCCl)nc2n(CCCC)c1=O`, the Activity was determined as 66%.

The compound `CCCCn1c(=O)c2nn(S(=O)(=O)c3cc(Cl)c(Cl)s3)cc2n(CCCC)c1=O` yielded an Activity of 59%.

Compound `CCCCn1c(=O)c2cn(S(=O)(=O)c3cccc4cccnc34)nc2n(CCCC)c1=O` returned an Activity of 96%.

For the compound `CCCCn1c(=O)c2cn(S(=O)(=O)Cc3ccccc3)nc2n(CCCC)c1=O`, the Activity was 52%.

On to `CCCCn1c(=O)c2nn(S(C)(=O)=O)cc2n(CCCC)c1=O`, for which the Activity is 60%.

Compound `CCCCn1c(=O)c2nn(S(=O)(=O)CCCCl)cc2n(CCCC)c1=O` gave an Activity of 69%.

The compound `CCCCn1c(=O)c2cn(S(C)(=O)=O)nc2n(CCCC)c1=O` showed an Activity of 93%.

Regarding `CCCCn1c(=O)c2cn(S(=O)(=O)c3ccc(C(C)(C)C)cc3)nc2n(CCCC)c1=O`, the Activity is 57%.

As for `CCCCn1c(=O)c2cn(S(=O)(=O)c3cc(Cl)c(Cl)s3)nc2n(CCCC)c1=O`, the Activity was determined as 16%.

In the case of `CCCCn1c(=O)c2cn(S(=O)(=O)c3ccccc3C#N)nc2n(CCCC)c1=O`, the Activity turned out to be 32%.

`CCCCn1c(=O)c2nn(S(=O)(=O)c3cccc(C(F)(F)F)c3)cc2n(CCCC)c1=O` showed an Activity of 32%.

With `CCCCn1c(=O)c2nn(S(=O)(=O)c3ccc(C(C)(C)C)cc3)cc2n(CCCC)c1=O`, the Activity is 37%.

`CCCCn1c(=O)c2c(ncn2CC(C)=O)n(CCCC)c1=O` came in with an Activity of 100%.

With `CCCCn1c(=O)c2nn(S(=O)(=O)Cc3ccccc3)cc2n(CCCC)c1=O`, the Activity came out at 65%.

In turn, `CCCCn1c(=O)c2nn(S(=O)(=O)c3cccc4cccnc34)cc2n(CCCC)c1=O` registered an Activity of 59%.

`CCCCn1c(=O)c2nn(S(=O)(=O)c3ccc4ccccc4c3)cc2n(CCCC)c1=O` had an Activity of 66%.

The next experiment addresses T1, Phosphodiesterase 4. Nature of the experiment: Inhibition of phosphodiesterase 4 (PDE4). It is filed as protein assay.
Conditions: not given
Turning to `CCCCn1c(=O)c2cn(S(=O)(=O)CCCCl)nc2n(CCCC)c1=O`, the IC50 came out at 4.9 µM.

Regarding `CCCCn1c(=O)c2nn(S(=O)(=O)CCCCl)cc2n(CCCC)c1=O`, the IC50 was found to be 4.9 µM.

For the origin of these results see ChEMBL document CHEMBL1135752, “Pyrazolopyrimidine-2,4-dione sulfonamides: novel and selective calcitonin inducers” (J Med Chem, 2002).
